Common to all, as to assay type: functional, organism-based
The subject of assay [1] is Staphylococcus aureus. The assay is described as follows: Antibacterial activity against normal-colony variant Staphylococcus aureus derived from cystic fibrosis patient assessed as resistant isolates at 37 degC after 24 hrs by disk diffusion method. A digest of the protocol:
(§1)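 Disk diffusion per CLSI guidelines (fosfomycin per French CA-SFM guidelines). NCV isolates tested on plain Mueller-Hinton agar and incubated 24 h at 37°C. Isolates scored susceptible or resistant per agent.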
(Agar diffusion results depend on both activity and mobility in agar.)

Assay [2] deals with Staphylococcus aureus. The assay can be described thus: Antibacterial activity against normal-colony variant Staphylococcus aureus derived from non cystic fibrosis patient assessed as resistant isolates at 37 degC after 24 hrs by disk diffusion method. A digest of the protocol:
as §1

Assay [3] deals with Staphylococcus aureus. The assay is described as follows: Antibacterial activity against thymidine-dependent small-colony variant Staphylococcus aureus derived from cystic fibrosis patient assessed as resistant isolates at 37 degC after 24 hrs by disk diffusion method. A digest of the protocol: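 Disk diffusion per CLSI guidelines (fosfomycin per French CA-SFM guidelines). Thymidine-dependent SCVs cannot grow without thymidine, so they were tested on Mueller-Hinton agar with 5% defibrinated sheep blood and incubated 24 h at 37°C. Isolates scored susceptible or resistant per agent.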

The source made the active and inactive calls. The rule behind the calls is not given here.

On to `CO[C@H]1/C=C/O[C@@]2(C)Oc3c(C)c(O)c4c(O)c(c(/C=N/N5CCN(C)CC5)c(O)c4c3C2=O)NC(=O)/C(C)=C\C=C\[C@H](C)[C@H](O)[C@@H](C)[C@@H](O)[C@@H](C)[C@H](OC(C)=O)[C@@H]1C`, for which the outcome in the assay with Staphylococcus aureus [1] and with Staphylococcus aureus [2] was Active. The outcome in the assay on Staphylococcus aureus [3] was inactive.
Take `C[C@@H]1O[C@@H]1P(=O)(O)O`: the outcome with Staphylococcus aureus [1] and with Staphylococcus aureus [2] was Active. In addition, in the assay on Staphylococcus aureus [3], the outcome was inactive.
In the case of `O=C(O)c1cn(C2CC2)c2cc(N3CCNCC3)c(F)cc2c1=O`, the result in the assay with Staphylococcus aureus [1] and in the assay on Staphylococcus aureus [2] was Active. For the same compound, the outcome with Staphylococcus aureus [3] was inactive.
As to GENTAMICIN, the result with Staphylococcus aureus [1] and in the assay with Staphylococcus aureus [2] was Active. Further, in the assay on Staphylococcus aureus [3], the outcome was inactive.
Take `CC[C@H]1OC(=O)[C@H](C)[C@@H](O[C@H]2C[C@@](C)(OC)[C@@H](O)[C@H](C)O2)[C@H](C)[C@@H](O[C@@H]2O[C@H](C)C[C@H](N(C)C)[C@H]2O)[C@](C)(O)C[C@@H](C)C(=O)[C@H](C)[C@@H](O)[C@]1(C)O`: the result with Staphylococcus aureus [1] and with Staphylococcus aureus [2] was Active. Further, the result in the assay with Staphylococcus aureus [3] was inactive.

These data come from ChEMBL document CHEMBL1275419, “The thymidine-dependent small-colony-variant phenotype is associated with hypermutability and antibiotic resistance in clinical Staphylococcus aureus isolates” (Antimicrob Agents Chemother, 2008).
